From ChEMBL document CHEMBL3259767, “Design, synthesis and biological evaluation of Pontin ATPase inhibitors through a molecular docking approach” (Bioorg Med Chem Lett, 2014) come the findings set out here.

Each structure is given as a SMILES string. The source made the active and inactive calls. The calls are words filed in the database; no cut-off is given here.

Assay [1] concerns HL-60. Kind of assay: Antiproliferative activity against human HL60 cells at 10 uM after 72 hrs. In kind it is functional, cell-based. In outline:
(§1)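 Cells exposed to compound for 72 h. IC50 values come from KB and HL60 cells. Single-point screening was run at 10^-5 M.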

The next assay deals with MCF7. Kind of assay: Antiproliferative activity against human MCF7 cells at 10 uM after 72 hrs. In kind it is functional, cell-based. In outline: as §1
Assay [2] deals with KB. Put plainly: Antiproliferative activity against human KB cells at 10 uM after 72 hrs. In kind it is functional, cell-based. In outline: as §1
The target of assay [3] is RuvB-like 1 (Homo sapiens) (UniProt Q9Y265). Kind of assay: Inhibition of human recombinant his-tagged pontin expressed in Escherichia coli BL21 assessed as reduction in inorganic phosphate release at 100 uM after 10 mins by malachite green-based colorimetric assay. In short, it runs like this: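 Pontin ATPase activity was measured as inorganic phosphate release by malachite green assay, with compounds tested at 100 µM.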
Sequence of RuvB-like 1 (Homo sapiens) (Q9Y265 whole entry): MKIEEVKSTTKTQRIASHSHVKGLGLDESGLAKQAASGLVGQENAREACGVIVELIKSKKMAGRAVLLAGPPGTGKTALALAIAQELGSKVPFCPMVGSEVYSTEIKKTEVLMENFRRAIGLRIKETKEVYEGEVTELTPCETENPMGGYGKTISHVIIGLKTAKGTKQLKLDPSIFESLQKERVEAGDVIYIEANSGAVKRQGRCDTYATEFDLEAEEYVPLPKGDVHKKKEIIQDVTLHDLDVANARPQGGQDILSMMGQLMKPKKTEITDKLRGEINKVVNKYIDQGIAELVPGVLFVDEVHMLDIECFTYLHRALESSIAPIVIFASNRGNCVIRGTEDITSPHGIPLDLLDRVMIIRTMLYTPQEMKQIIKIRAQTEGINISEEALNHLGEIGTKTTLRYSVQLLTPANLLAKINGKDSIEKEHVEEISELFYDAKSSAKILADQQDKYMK

A further assay has as its system HCT-116. Put plainly: Antiproliferative activity against human HCT116 cells at 10 uM after 72 hrs. In kind it is functional, cell-based. In short, it runs like this:
as §1

For assay [4], the system named is HL-60. Kind of assay: Induction of necrosis in human HL60 cells assessed as decrease in total LDH at 1 uM after 48 hrs. The assay is classed as functional, cell-based. In short, it runs like this: (§2)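 Necrosis marker: LDH released into the culture medium and total LDH were measured in HL60 cells after 24 or 48 h treatment at 5–50 µM, with doxorubicin 1 µM as control.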

Assay [5] concerns HL-60. Put plainly: Cell cycle arrest in human HL60 cells assessed as accumulation at S phase at 5 uM after 24 hrs by propidium iodide-based flow cytometry (reference value: 48.7 %). The assay is classed as functional. In outline:
(§3)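 HL60 cells were treated for 24 h at 5, 20 or 50 µM, with doxorubicin 50 nM as control. DNA was stained with propidium iodide and analysed by flow cytometry. Results are the percentage of cells in subG1, G0/G1, S and G2/M.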
A general note: In flow cytometry, cells or beads pass a laser one at a time.

Assay [6] has as its system HL-60. Put plainly: Induction of apoptosis in human HL60 cells assessed as caspase 3 activity measured as cleavage of DEVD at 50 uM after 48 hrs by FACS analysis relative to control. In kind it is functional. In outline:
(§4)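 Caspase 3 activity was read in HL60 cells after 24 or 48 h treatment at 5–50 µM, with doxorubicin 1 µM as positive control. Activity is expressed relative to untreated HL60, set at 100.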

Assay [7] concerns HL-60. Put plainly: Antiproliferative activity against human HL60 cells after 72 hrs. The assay is classed as functional, cell-based. Conditions: HL-60, 72 h. In outline: as §1
The test system of assay [8] is HL-60. Put plainly: Induction of apoptosis in human HL60 cells assessed as caspase 3 activity measured as cleavage of DEVD at 10 uM after 48 hrs by FACS analysis relative to control. In kind it is functional. In outline: as §4
A short description of assay [9]: Antiproliferative activity against human EPC cells after 72 hrs. The assay is classed as cell-based.
Assay [10] deals with HL-60. Kind of assay: Cell cycle arrest in human HL60 cells assessed as accumulation at G0/G1 phase at 50 uM after 24 hrs by propidium iodide-based flow cytometry (reference value: 47.6 %). The assay is classed as functional. In short, it runs like this:
as §3

For assay [11], the system named is HL-60. Kind of assay: Cell cycle arrest in human HL60 cells assessed as accumulation at G0/G1 phase at 20 uM after 24 hrs by propidium iodide-based flow cytometry (reference value: 47.6 %). In kind it is functional. In short, it runs like this:
as §3

In assay [12] the test system is HL-60. Kind of assay: Induction of apoptosis in human HL60 cells after 24 to 48 hrs by FACS analysis. The assay is classed as functional, cell-based. In outline: (§5)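 HL60 cells were labelled with annexin and 7-AAD after 24 or 48 h exposure at 5, 20 or 50 µM, with doxorubicin 100 nM as reference. FACS sorted cells into intact, early apoptotic, late apoptotic and necrotic fractions, given as percentages.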

The subject of assay [13] is HL-60. Put plainly: Induction of necrosis in human HL60 cells assessed as LDH release at >20 uM after 24 hrs. In kind it is functional, cell-based. In short, it runs like this:
as §2

For assay [14], the system named is HL-60. Kind of assay: Induction of apoptosis in human HL60 cells assessed as caspase 3 activity measured as cleavage of DEVD at 20 uM after 48 hrs by FACS analysis relative to control. In kind it is functional. In outline: as §4
Assay [15] has as its system HL-60. Put plainly: Induction of apoptosis in human HL60 cells at 20 uM after 24 hrs by FACS analysis. The assay is classed as functional, cell-based. In short, it runs like this: as §5
Assay [16] has as its system HL-60. Put plainly: Induction of apoptosis in human HL60 cells assessed as caspase 3 activity measured as cleavage of DEVD at 5 uM after 24 hrs by FACS analysis relative to control. The assay is classed as functional. In outline:
as §4

Assay [17] deals with HL-60. Put plainly: Induction of apoptosis in human HL60 cells assessed as caspase 3 activity measured as cleavage of DEVD at 20 uM after 24 hrs by FACS analysis relative to control. The assay is classed as functional. In short, it runs like this:
as §4

Assay [18] has as its system HL-60. Put plainly: Cell cycle arrest in human HL60 cells assessed as accumulation at subG1 phase at 20 uM after 24 hrs by propidium iodide-based flow cytometry (reference value: 1.2 %). The assay is classed as functional. In short, it runs like this: as §3
Assay [19] concerns HL-60. Put plainly: Cell cycle arrest in human HL60 cells assessed as accumulation at subG1 phase at 50 uM after 24 hrs by propidium iodide-based flow cytometry (reference value: 1.2 %). The assay is classed as functional. In short, it runs like this: as §3
Assay [20] has as its system HL-60. Put plainly: Cell cycle arrest in human HL60 cells assessed as accumulation at subG1 phase after 24 hrs by propidium iodide-based flow cytometry. The assay is classed as functional. In short, it runs like this: as §3
Assay [21] deals with HL-60. Kind of assay: Cell cycle arrest in human HL60 cells assessed as accumulation at G2/M phase at 5 uM after 24 hrs by propidium iodide-based flow cytometry (reference value: 2.5 %). In kind it is functional. In short, it runs like this: as §3
In assay [22] the test system is HL-60. Kind of assay: Induction of apoptosis in human HL60 cells assessed as caspase 3 activity measured as cleavage of DEVD at 5 uM after 48 hrs by FACS analysis relative to control. In kind it is functional. In outline:
as §4

Assay [23] concerns HL-60. Put plainly: Induction of necrosis in human HL60 cells assessed as decrease in total LDH after 48 hrs. The assay is classed as functional, cell-based. In outline:
as §2

Assay [24] has as its system HL-60. Kind of assay: Cell cycle arrest in human HL60 cells assessed as accumulation at G2/M phase at 50 uM after 24 hrs by propidium iodide-based flow cytometry (reference value: 2.5 %). The assay is classed as functional. In outline: as §3
In assay [25] the test system is HL-60. Kind of assay: Cell cycle arrest in human HL60 cells assessed as accumulation at subG1 phase at 5 uM after 24 hrs by propidium iodide-based flow cytometry (reference value: 1.2 %). In kind it is functional. In outline:
as §3

Assay [26] has as its system HL-60. Kind of assay: Induction of apoptosis in human HL60 cells at 20 uM after 48 hrs by FACS analysis. The assay is classed as functional, cell-based. In short, it runs like this:
as §5

Assay [27] has as its system HL-60. Kind of assay: Induction of apoptosis in human HL60 cells assessed as caspase 3 activity measured as cleavage of DEVD after 24 to 48 hrs by FACS analysis relative to control. The assay is classed as functional, cell-based. In short, it runs like this:
as §4

The test system of assay [28] is HL-60. Put plainly: Cell cycle arrest in human HL60 cells assessed as accumulation at G2/M phase at 20 uM after 24 hrs by propidium iodide-based flow cytometry (reference value: 2.5 %). The assay is classed as functional. In outline:
as §3

The subject of assay [29] is HL-60. Put plainly: Cell cycle arrest in human HL60 cells assessed as accumulation at G0/G1 phase at 5 uM after 24 hrs by propidium iodide-based flow cytometry (reference value: 47.6 %). In kind it is functional. In short, it runs like this: as §3
Assay [30] has as its system HL-60. Put plainly: Induction of apoptosis in human HL60 cells assessed as caspase 3 activity measured as cleavage of DEVD at 50 uM after 24 hrs by FACS analysis relative to control. In kind it is functional. In short, it runs like this:
as §4

Assay [31] concerns HL-60. Put plainly: Cell cycle arrest in human HL60 cells assessed as accumulation at S phase at 50 uM after 24 hrs by propidium iodide-based flow cytometry (reference value: 48.7 %). In kind it is functional. In short, it runs like this: as §3
Assay [32] concerns HL-60. Put plainly: Induction of apoptosis in human HL60 cells assessed as caspase 3 activity measured as cleavage of DEVD at 10 uM after 24 hrs by FACS analysis relative to control. In kind it is functional. In outline:
as §4

Assay [33] deals with KB. Put plainly: Antiproliferative activity against human KB cells after 72 hrs. The assay is classed as functional, cell-based. In outline: as §1
The test system of assay [34] is HL-60. Put plainly: Cell cycle arrest in human HL60 cells assessed as accumulation at S phase at 20 uM after 24 hrs by propidium iodide-based flow cytometry (reference value: 48.7 %). The assay is classed as functional. In short, it runs like this: as §3
Assay [35] has as its system HL-60. Put plainly: Induction of apoptosis in human HL60 cells at 50 uM after 24 hrs by FACS analysis relative to control. The assay is classed as functional. In outline: as §5

Take `O=C(O)[C@H](Cc1c[nH]c2ccccc12)NCc1ccc(-c2c(O)c3ccccc3[nH]c2=O)cc1`: the result with HL-60 [1], with MCF7, with KB [2] and with HCT-116 was inactive. In [3], the inhibition result is “inactive”.
As for `N[C@@H](Cc1c[nH]c2ccccc12)C(=O)Nc1ccc(-c2c(O)c3ccccc3[nH]c2=O)cc1`, the outcome in the assay with HL-60 [1], with MCF7, with KB [2] and with HCT-116 was inactive.
Turning to `COc1cccc2c1C(=O)c1c(O)c3c(c(O)c1C2=O)C[C@@](O)(C(=O)CO)C[C@@H]3O[C@H]1C[C@H](N)[C@H](O)[C@H](C)O1`, the outcome in the assay with HL-60 [4] was Active.
As for `O=C(O)[C@@H](Cc1c[nH]c2ccccc12)NCc1ccc(-c2c(O)c3ccccc3[nH]c2=O)cc1`, the result with HL-60 [1], in the assay on MCF7, with KB [2] and in the assay with HCT-116 was inactive. Also, the inhibition result in [3] was “inactive”.
Take `N[C@@H](Cc1c[nH]c2ccccc12)C(=O)Nc1ccc(-c2c(O)c(-c3ccccc3)c[nH]c2=O)cc1`: the Activity is 44.7% in the assay with HL-60 [5]; 169% in the assay on HL-60 [6]; 131% with HL-60 [8]; 14.7% in the assay on HL-60 [10]; 46.8% with HL-60 [11]; “Dose-dependent effect” with HL-60 [12]. Also, the Activity in the assay with HL-60 [14] is 247%; in the assay on HL-60 [16], 116%; with HL-60 [17], 134%; in the assay on HL-60 [18] it was 10.9%; in the assay with HL-60 [19], 69.5%; with HL-60 [20], “Dose-dependent effect”. Moreover, the Activity with HL-60 [21] is 4.3%; with HL-60 [22], 119%; in the assay on HL-60 [23] it was “Dose-dependent effect”; in the assay with HL-60 [24] it was 1.3%; in the assay with HL-60 [25], 2.7%; in the assay with HL-60 [27], “Dose-dependent effect”. Besides, the Activity with HL-60 [28] turned out to be 8%; with HL-60 [29], 48.3%; with HL-60 [30], 306%; in the assay on HL-60 [31] it was 14.6%; in the assay on HL-60 [32], 111%; with HL-60 [34], 34.4%. Also, the Activity in the assay on HL-60 [35] is recorded as 95%. In addition, the outcome in the assay on HL-60 [1], in the assay on MCF7, in the assay with KB [2], in the assay on HL-60 [13], in the assay on HL-60 [15] and in the assay on HL-60 [26] was Active. Further, the result in the assay on HCT-116 was Active. The IC50 is 15 µM in the assay on HL-60 [7], 25 µM in [9] and 9 µM in the assay on KB [33]. In addition, the inhibition entry in assay [3] was “Active”.

The IC50 is the midpoint of a concentration-inhibition curve.
